RGS4 act: RGS4 potentiators or activators, primary screen, cell-based, HEK293 M3R inducible RGS4, calcium flux. carbachol calcium flux Fluo4; hits give low values. B-score at 10 µM. hit rate 0.92% among 310,000. AID 463111, 2010;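 active = B-score of the integrated calcium signal more than 4 SD below the library mean, with starting fluorescence not abnormally high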;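 note: negative B-score means reduced calcium response which marks RGS4 activation or potentiation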
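Test system: HEK293 cells with stable M3R and inducible RGS4; also added: carbachol at ECmax as muscarinic agonist stimulus; schedule: dye loading 30 min 37 °C, buffer rest 30 min RT; technique: kinetic calcium fluorescence imaging with Fluo4-AM dye, 2 µM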
RGS4 block: RGS4 inhibitors, primary screen, cell-based, HEK293 M3R inducible RGS4, calcium flux; Regulator of G-protein signaling 4 (Homo sapiens), P49798; Fluo-4 calcium flux; hits give high values; triggered by carbachol at its EC20; B-score at 10 µM; hit rate 0.45% among 310,000; AID 463165, 2010;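 active = B-score, a plate-corrected calcium signal, over three deviations above library mean, with baseline fluorescence within five deviations of library mean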;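 note: RGS4 expression induced by doxycycline in cells with stable M3 receptor; B-score is computed from the integrated fluorescence ratio over baseline after carbachol; higher B-score means a larger calcium signal and so more RGS4 inhibition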
Target sequence (P49798 whole entry, looked up): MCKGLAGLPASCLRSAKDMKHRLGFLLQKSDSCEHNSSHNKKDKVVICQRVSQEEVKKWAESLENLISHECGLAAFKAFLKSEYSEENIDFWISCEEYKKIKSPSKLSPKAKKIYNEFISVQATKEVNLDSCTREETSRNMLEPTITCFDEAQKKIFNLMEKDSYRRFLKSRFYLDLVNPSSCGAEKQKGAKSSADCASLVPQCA
MrgX1 allo act: positive allosteric modulators of MrgX1, primary screen, HEK293 cells, Fluo-4 calcium flux. Mas-related G-protein coupled receptor member X1 (Homo sapiens), Q96LB2. hit rate 0.63% among 310,000. FDSS; hits give high values. AID 588675, 2011. B-score at 10 µM;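 active = plate-corrected calcium response at least 3 library SD above typical, normal starting fluorescence, not activating the receptor alone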;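 note: compound read alongside a low EC10 to EC30 dose of BAM8-22 agonist; peak minus trough fluorescence over baseline measured at the second addition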
Target sequence (Q96LB2 whole entry, looked up): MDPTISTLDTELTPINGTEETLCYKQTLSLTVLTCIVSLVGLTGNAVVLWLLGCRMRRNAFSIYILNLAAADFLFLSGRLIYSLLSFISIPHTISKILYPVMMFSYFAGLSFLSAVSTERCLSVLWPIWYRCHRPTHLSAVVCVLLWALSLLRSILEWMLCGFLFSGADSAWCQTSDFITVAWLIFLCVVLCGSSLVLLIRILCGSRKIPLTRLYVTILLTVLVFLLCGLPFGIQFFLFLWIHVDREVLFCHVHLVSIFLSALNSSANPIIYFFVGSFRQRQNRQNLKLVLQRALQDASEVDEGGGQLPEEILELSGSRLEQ
MrgX1 agonist: agonists of human MrgX1 receptor, primary screen, HEK293 cells, Fluo-4 calcium flux. Mas-related G-protein coupled receptor member X1 (Homo sapiens), Q96LB2. Fluo-4 calcium fluorescence, agonist mode; hits give high values. B-score at 10 µM. hit rate 0.44% among 310,000. AID 588627, 2011;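 active = calcium response B-score plate-corrected fluorescence ratio at least 3 library SD, with starting fluorescence B-score inside 5 SD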
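Assay system: MrgX1-expressing HEK293 cells / Amount: fifteen thousand cells per well / Doses: test compound in the initial addition of three / Timing: cells plated overnight, dye loaded 0.5 h 37 °C, 0.5 h room temperature / Technique: kinetic calcium dye fluorescence, Fluo-4 NW / Control set: positive and negative controls per plate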
MrgX1 antagonist: antagonists of human MrgX1 receptor, primary screen, HEK293 cells, Fluo-4 calcium flux; Mas-related G-protein coupled receptor member X1 (Homo sapiens), Q96LB2; BAM8-22 antagonism; hits give low values; B-score at 10 µM; hit rate 1.3% among 310,000; AID 588676, 2011;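 active = calcium-response B-score plate-corrected more than 3 library SD below zero, starting fluorescence within 5 deviations, no agonist response on first addition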;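 note: peak minus trough fluorescence over baseline after final BAM8-22 challenge near maximal dose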
MrgX1 antag conf: MrgX1 receptor antagonists, duplicate retest, confirmation, HEK293 cells, Fluo-4 calcium flux; shares compounds with MrgX1 antagonist; BAM8-22 calcium flux; hits give low values; remaining BAM8-22 calcium response % of control (hits give low values), % at 10 µM; hit rate 19% among 2,300; AID 602420, 2012;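 active = remaining agonist calcium response no higher than 100% minus 3 SD of agonist-only control wells, with starting fluorescence near control levels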;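 note: agonist BAM8-22 given at a near maximal EC90 to ECmax level; peak minus minimum fluorescence divided by baseline after agonist addition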
HEK293 Ca flux: nonspecific calcium signal in parental HEK293, confirmation, counter-screen for MrgX1 antagonist project, parental HEK293 cells, Fluo-4 calcium flux. shares compounds with MrgX1 antagonist. Fluo-4 calcium fluorescence, FDSS. fluorescence ratio F(max-min)/F0 at 10 µM. hit rate 2% among 4,000. AID 624111, 2012;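 active = duplicate-averaged calcium fluorescence ratio at least three times the standard deviation of buffer wells, a nonspecific response in parental cells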
HEK293 Ca counter: calcium response in parental HEK293 cells, primary screen, counter-screen for MrgX1 allosteric activator project, cell-based, Fluo-4 calcium flux, duplicate | shares compounds with MrgX1 antagonist | Fluo-4 fluorescence ratio; hits give high values | fluorescence ratio F(max-min)/F0 at 10 µM | hit rate 0.4% among 4,000;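 active = calcium fluorescence ratio, averaged over duplicates, at least 3 SD of the buffer-well ratio, meaning a nonspecific response in receptor-free cells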;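 note: untransfected parental HEK293 lacking MrgX1 used as counterscreen for MrgX1 allosteric activators; fluorescence change taken during the second addition on a kinetic imager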
HEK293 Ca cntr2: calcium response in parental HEK293 cells, primary screen, counter-screen for MrgX1 agonist project, cell-based, Fluo-4 calcium flux, duplicate, agonist mode; shares compounds with MrgX1 antagonist; Fluo-4 calcium fluorescence (FDSS); hits give high values; fluorescence ratio F(max-min)/F0 at 10 µM; hit rate 8.7% among 4,000;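 active = calcium fluorescence ratio at least three times the spread of buffer wells, meaning a non-specific response in parental cells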
A number is an active result; - = inactive; . = no result given; ! = not confirmed by another sample. A selection: hits, their analogues and other compounds. The true share with any hit is near 3.5%.

SMILES	RGS4 act	RGS4 block	MrgX1 allo act	MrgX1 agonist	MrgX1 antagonist	MrgX1 antag conf	HEK293 Ca flux	HEK293 Ca counter	HEK293 Ca cntr2
COc1ccc(CC(=O)Nc2cc(=O)n(C)c(=O)n2C)cc1	-	-	-	-	-7.7	-	-	-	-
COc1ccc(-c2[nH]ncc2CN2CCCO2)cc1F	-	-	-	-	-	.	.	.	.
CCN1c2ccccc2-c2nc3ccccc3n2C1c1cccs1 (stereo unspecified)	-	-	-	-	-6.13	-	-	-	-
COCCCNC(=O)c1cccc(NC(=O)c2ccccc2)c1	-	-	-	-	-5.6	83%	-	-	-
CC1=NNC(=O)/C1=C\c1cn(-c2ccccc2)nc1-c1ccc(F)cc1	-	-	.	.	.	.	.	.	.
CC1(C)CC(=O)C2=C(C1)N(c1ccc(F)cc1)C(=O)CC2c1ccsc1 (stereo unspecified)	-	-	-	-	-5.1	-	-	-	-
Cc1ccc(C)c(NC(=O)c2ccccc2O)c1	-	-	-	-	-	.	.	.	.
O=C1NN(c2ccc(F)cc2)C(=O)/C1=C\c1cnn(-c2ccccc2)c1	-	-	-	-	-	.	.	.	.
COc1cc(C(=O)NC(=S)Nc2ccc3c(c2)C(=O)N(C)C3=O)cc(OC)c1OC	-	-	-	-	-	.	.	.	.
NC(=O)c1ccsc1NC(=O)CCS(=O)(=O)c1ccc(F)cc1	-	-	-	-	-5.9	80%	-	-	-
O=c1cc(N2CCCCC2)c(-c2ccccc2)nn1Cc1cccc(Cl)c1	-	-	-	-	-	.	.	.	.
Fc1ccc(-n2nnc(-c3cccnc3)n2)cc1	-	-	-	-	-	.	.	.	.
Cc1ccc(NC(=O)COC(=O)Cc2ccsc2)cc1S(=O)(=O)N1CCOCC1	-	-	-	-	-5.4	-	-	-	-
Cc1ccc(S(=O)(=O)N2CCN(C(=O)c3ccnn3C)CC2)cc1C	-	-	-	-	-5.68	-	-	-	-
CN(CCC#N)C(=O)COC(=O)c1ccc2c(c1)C(=O)N(C1CCCCC1)C2=O	-	-	-	-	-	.	.	.	.
CC(C)N1CC23C=CC(O2)C(C(=O)OCc2ccccc2)C3C1=O (stereo unspecified)	-	-	-	-	-5	-	-	-	-
CCN(CC)CCn1c2c(c(SCC(=O)Nc3ccc(F)c(F)c3)nc1=O)CCC2	-	-	-	-	-9.5	-	-	-	-
O=C(c1ccccc1-c1ccccc1)N1CCCCC1	-	-	-	-	-5.2	-	-	-	-
Nc1c(C(=O)Nc2ccccc2F)sc2nc(-c3ccco3)ccc12	-	-	-	-	-5.3	78%	-	-	-
COc1ccc(Nc2nc(C)nc3c2oc2ccccc23)c(OC)c1	-	-	-	-	-	.	.	.	.
CCOC(=O)CSc1nnc(CNC(=O)c2cccc(C)c2)n1C	-	-	-	-	-	.	.	.	.
CC1CCc2[nH]c3ccc(C(=O)N4CCCC(C(F)(F)F)C4)cc3c2C1 (stereo unspecified)	-	-	-	-	-4.6	-	-	-	-
CC1CCCCC1NC(=O)c1cccc(S(=O)(=O)N2CCN(Cc3ccccc3)CC2)c1 (stereo unspecified)	-	-	-	-	-6.13	-	-	-	-
Cc1ccc(NC(=O)CC2=NC(=O)C(CC(=O)Nc3ccccc3F)S2)cc1 (stereo unspecified)	-	-	-	-	-4.9	-	-	-	-
COc1ccc(C(=O)NCc2ccc3c(c2)OCO3)c(OC)c1	-	-	-	-	-	.	.	.	.
SMILES	RGS4 act	RGS4 block	MrgX1 allo act	MrgX1 agonist	MrgX1 antagonist	MrgX1 antag conf	HEK293 Ca flux	HEK293 Ca counter	HEK293 Ca cntr2
COc1cc(-c2nc(C(=O)NCC3CCCO3)cc3c2[nH]c2ccccc23)cc(OC)c1OC (stereo unspecified)	-	-	-	-	-	.	.	.	.
C/C(=N\NC(=O)c1c[nH]c2ccccc12)c1ccccn1	-	-	-	-	-	.	.	.	.
CS(=O)(=O)N1CCC(Oc2ccccc2C(=O)N2CCCCC2CO)CC1 (stereo unspecified)	-	-	-	-	-4.6	-	-	-	-
O=C(CCS(=O)(=O)c1ccc(Br)cc1)N1CCN(c2ccccc2F)CC1	.	.	-	-	-5.44	-	-	-	-
CC1=C(C(=O)Nc2ccccc2)C(c2ccco2)C(C#N)=C(SCC(=O)OC(C)C)N1 (stereo unspecified)	-	-	-	-	-11	-	-	-	-
Cc1ccc(CN2CCN(Cc3ccc(C)s3)CC2CCO)cc1 (stereo unspecified)	-	-	-	-	-5.08	-	-	-	-
C=CCNC(=S)N1CCC(C(=O)c2ccc(F)cc2)CC1	-	-	-	-	-	.	.	.	.
O=C1CC(c2ccccc2)CC(O)=C1C=NCCN1CCN(Cc2ccccc2)CC1 (stereo unspecified)	-	-	-	-	-	.	.	.	.
CCN(CC(=O)Nc1c(F)cccc1F)C(=O)CCc1nc2cc(S(=O)(=O)N3CCOCC3)ccc2n1C	-	-	-	-	-	.	.	.	.
O=C(CSc1nc2ccccc2[nH]1)c1c[nH]c2ccccc12	-	-	-	-	-5.7	-	-	-	-
CCOc1cc(CNn2cnnc2SCC(=O)NC(C)(C)C)ccc1OCC(=O)NC(C)(C)C	-	-	-	-	-	.	.	.	.
Cc1nnc2n(c1=O)C(CS(=O)(=O)c1ccccc1)CS2 (stereo unspecified)	-	-	-	-	-	.	.	.	.
Cc1[nH]c2ccccc2c1SCc1n[nH]c(=S)n1C	-	-	-	-	-	.	.	.	.
Cc1cccc(C(=O)NCc2nnc(SCc3ccc(F)cc3)n2C)c1	-	-	-	-	-4.8	-	-	-	-
Oc1ccc2ccccc2c1C=Nc1cc(C(F)(F)F)ccc1N1CCCC1	-	-	-	-	-	.	.	.	.
O=C1c2ccccc2OC2(C=Cc3ccccc3O2)N1Cc1ccccc1 (stereo unspecified)	-	-	-	-	-5	-	-	-	-
COc1cccc(CN(C)C(=O)c2cc(COc3ccc4ncccc4c3)on2)c1	-	-	-	-	-6.6	69%	-	-	-
CCOC(=O)c1c(NC(=O)c2c(C(=O)O)cccc2[N+](=O)[O-])sc2c1CCCC2	-	-	-	-	-	.	.	.	.
Cc1ccc(NCc2ccccc2F)cc1	-	-	-	-	-5.9	-	-	-	-
O=C(COc1cccc(NC(=O)c2cccs2)c1)c1ccc(F)cc1	-	-	-	-	-4.9	-	-	-	-

Assay outcomes (PubChem BioAssay)
